NS3 helicase inh – inhibitors of HCV NS3 helicase, primary screen, biochemical, Cy5 molecular beacon fluorescence; Hepatitis C virus NS3 helicase; NS3 helicase DNA unwinding; inhibition, % at 10.9 µM; 290,000 compounds, 0.56% hits;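 active = inhibition above the mean of all tested compounds plus 3 SD, set per campaign, cut at about 35% in these data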
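test system = hepatitis C virus NS3 helicase domain fragment enzyme | reagent = annealed dual-labelled DNA beacon duplex, ATP-started | times = 1 h at 25 °C | detection = Cy5 fluorescence, 0 and 60 min reads | read-out basis = percent inhibition from t60/t0 fluorescence ratio | control set = DMSO and thioflavine S | replication = one well per compound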
IMP-1 inh-1 – IMP-1 metallo-beta-lactamase inhibitors, primary screen, biochemical, epi-absorbance readout, Pseudomonas aeruginosa enzyme | purified IMP-1, nitrocefin hydrolysis, epi-absorbance fluorescence | inhibition, % at 5.6 µM | 290,000 compounds, 0.45% hits;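 active = inhibition above the mean plus 3 SD of all compounds in the same screening run, cut at about 4.5% in these data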
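System: purified IMP-1; amount: IMP-1 0.2 nM before substrate addition; compound: single dose, 5.6 µM; times: 25 °C, 15 min preincubation, 25 min reaction; signal: Epi-absorbance via hydrolysed-nitrocefin quenching of white-plate fluorescence, 480/530 nm, EDTA stop; benchmarks: DMSO with and without IMP-1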
FID counter – compounds displacing fluorescent DNA intercalator, primary screen, artefact control for HCV NS3 helicase inhibitor project, biochemical, FID fluorescence; DNA fluorescent intercalator displacement; inhibition, % at 7.9 µM; 290,000 compounds, 0.17% hits; AID 1845, 2009; in the data active = inhibition above about 37%;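 also: higher means more ethidium bromide displaced from hairpin DNA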
UBC9 SUMO inh – inhibitors of in vitro SUMOylation cascade, primary screen, biochemical, HTRF, uHTS. 290,000 compounds, 0.36% hits. AID 2006, 2009. SUMO-conjugating enzyme UBC9 (Homo sapiens), P63279. HTRF SUMOylation assay, SAE1/SAE2 + UBC9. inhibition, % at 35 µM; in the data active = inhibition above about 50%, passing the limit was not always enough
Target sequence (P63279 whole entry, looked up): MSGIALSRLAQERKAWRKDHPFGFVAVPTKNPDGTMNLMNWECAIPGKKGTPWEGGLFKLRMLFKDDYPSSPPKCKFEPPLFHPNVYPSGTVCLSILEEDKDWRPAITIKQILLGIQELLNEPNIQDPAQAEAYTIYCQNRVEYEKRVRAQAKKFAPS
VIM-2 inhibitor – VIM-2 metallo-beta-lactamase inhibitors, primary screen, biochemical, epi-absorbance readout, Pseudomonas aeruginosa enzyme; purified VIM-2, nitrocefin hydrolysis, epi-absorbance fluorescence; 290,000 compounds, 0.89% hits; inhibition, % at 5.6 µM; AID 1527, 2009;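 active = inhibition above the mean of all tested compounds plus 3 SD, cutoff set per screening run, cut at about 7.5% in these data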;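 also: red hydrolysis product quenches plate fluorescence so inhibitors raise well fluorescence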
IMP-1 inh-2 – IMP-1 metallo-beta-lactamase inhibitors, confirmation, selectivity assay for selective VIM-2 inhibitor project, biochemical, epi-absorbance readout, triplicate; shares compounds with VIM-2 inhibitor; purified IMP-1, nitrocefin hydrolysis, epi-absorbance fluorescence; inhibition, % at 5.6 µM; 1,300 tested, under 10 active; call rule not given here
VIM-2 FRET inh – VIM-2 inhibitors in FRET format, confirmation, artefact control for selective VIM-2 inhibitor project, biochemical, epi-absorbance artifact exclusion | shares compounds with VIM-2 inhibitor | AID 1857, 2009 | purified VIM-2, CCF2 FRET substrate hydrolysis | 1,300 compounds, 23% hits | inhibition, % at 5.6 µM;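 active = inhibition above the mean of all tested compounds plus 3 SD, cut at about 19% in these data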
TEM-1 counter – TEM-1 serine beta-lactamase inhibitors, counter-screen for VIM-2 inhibitor project, biochemical, epi-absorbance, HTS. Purified TEM-1, nitrocefin hydrolysis, epi-absorbance fluorescence. shares compounds with VIM-2 inhibitor. inhibition, % at 5.6 µM. AID 1866, 2009. 1,300 compounds, 3% hits;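 active = inhibition above that campaign's mean inhibition plus 3 SD, cut at about 0.46% in these data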
Target sequence (P62593 whole entry, looked up): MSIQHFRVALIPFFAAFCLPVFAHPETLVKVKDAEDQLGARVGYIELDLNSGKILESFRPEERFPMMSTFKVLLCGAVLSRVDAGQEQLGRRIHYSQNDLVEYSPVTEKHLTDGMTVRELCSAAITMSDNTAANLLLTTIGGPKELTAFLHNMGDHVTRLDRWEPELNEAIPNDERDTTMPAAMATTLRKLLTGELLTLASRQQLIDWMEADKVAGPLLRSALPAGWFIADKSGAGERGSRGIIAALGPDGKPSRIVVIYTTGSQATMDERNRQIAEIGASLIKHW
VIM-2 inh conf – VIM-2 metallo-beta-lactamase inhibitors, confirmation, biochemical, epi-absorbance, hits shared with IMP-1 screen; shares compounds with VIM-2 inhibitor; purified VIM-2, nitrocefin hydrolysis; inhibition, % at 5.6 µM; 1,300 compounds, 96% hits; AID 2187, 2009;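 active = inhibition of the VIM-2 beta-lactamase enzyme above about 11% from the earlier first-round screen, limit read from the data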
Numbers stand for hits; i = inactive; ? = inconclusive; nt = not tested or not shown. In the library only some 2.1% were active in any assay of this set; here they are far more common.

SMILES | NS3 helicase inh | IMP-1 inh-1 | FID counter | UBC9 SUMO inh | VIM-2 inhibitor | IMP-1 inh-2 | VIM-2 FRET inh | TEM-1 counter | VIM-2 inh conf
S=C(NCc1ccccc1)Nc1cccc2cnccc12 | i | i | i | i | i | nt | nt | nt | nt
COc1ccc(Nc2c3c(nc4ccccc24)CCC3)cc1 | i | i | i | i | i | nt | nt | nt | nt
CCOc1ccc(-c2nnc(-c3ccncc3)o2)cc1OCC | i | i | i | i | 24 | i | i | i | 31
CCN1CCN(Cc2c(O)ccc3c2O/C(=C\c2ccccc2)C3=O)CC1 | i | i | i | i | 30.0 | i | i | i | 43.9
CCN(CCN(C)C)C(=O)c1ccc2c(c1NCCO)C(=O)c1ccccc1C2=O | i | i | i | i | 14 | i | i | i | 23
Fc1ccccc1-c1n[nH]c(=S)n1Cc1ccccc1 | i | i | i | i | 28.2 | i | 49.7 | i | 33.8
C=CCOc1ccccc1CN1CCC(Oc2ccc(C(=O)N3CCCCC3)cc2)CC1 | i | i | i | i | i | nt | nt | nt | nt
Fc1ccc(-c2ccc(/C=N/n3cnnc3)o2)cc1 | i | i | i | i | 18.4 | i | i | i | 29.5
CCC(C)[C@H](NC(=O)N1CC(=O)Nc2ccccc21)C(=O)N[C@H](Cc1c[nH]c2ccccc12)C(=O)O (stereo not given in full) | i | i | i | i | i | nt | nt | nt | nt
O=C(CCCN1C(=O)S/C(=C/C=C/c2ccccc2)C1=O)Nc1ccc(C(=O)O)cc1 | i | i | i | i | i | nt | nt | nt | nt
O=C(NCC1CCN(Cc2ccccc2F)CC1)Nc1cccc(Br)c1 | i | i | i | i | i | nt | nt | nt | nt
CC(C)[C@H](NC(=O)N1CC(=O)Nc2ccccc21)C(=O)N[C@H](Cc1c[nH]c2ccccc12)C(=O)O | i | i | i | i | 13 | i | 22 | i | 12
O=C(NC1CCCC1)c1cc(-c2cccc(Cl)c2)on1 | i | i | i | i | i | nt | nt | nt | nt
Cc1nc(NCCCn2ccnc2)c2ccccc2n1 | i | i | i | i | 20 | i | i | i | 35
Cc1cc(C)cc(Nc2c3c(nc4ncnn24)CCC3)c1 | i | i | i | i | 32 | i | i | i | 48
CCCn1c(/C=C/c2cc[n+](C)cc2)nc2ccccc21 | i | i | i | ? | i | nt | nt | nt | nt
O=C(NNS(=O)(=O)c1ccc(Br)cc1)c1csnn1 | i | i | i | i | i | nt | nt | nt | nt
CN(C)S(=O)(=O)c1cccc(NC(=O)C2Cc3ccccc3CN2C(=O)c2ccco2)c1 (stereo not given) | i | i | i | i | i | nt | nt | nt | nt
Cc1nn(CCc2n[nH]c(=S)n2-c2cccc(Cl)c2)c(C)c1[N+](=O)[O-] | i | i | i | i | 17 | i | 48 | i | 30
Oc1ccc(C2=Nn3c(nnc3-c3ccco3)SC2)cc1O | i | i | i | i | 16 | i | i | i | 28
Cc1cc(C(=O)OCC(=O)NC(=O)c2cccn2C)c2ccccc2n1 | i | i | i | i | 12 | i | 46 | i | 33
Fc1ccc(-c2ccc(/C=N\n3cnnc3)o2)cc1Cl | i | i | i | i | 45.1 | i | i | i | 57.1
O=C(C[n+]1cc[nH]c1)c1ccc(Cl)cc1 | i | i | i | i | i | nt | nt | nt | nt
CC(OC(=O)CCc1c[nH]c2ccccc12)C(=O)c1ccccc1 (stereo not given) | i | i | i | i | i | nt | nt | nt | nt
CC1Cc2ccccc2N1C(=O)COc1ccc2c(c1)OCO2 (stereo not given) | i | i | i | i | i | nt | nt | nt | nt
SMILES | NS3 helicase inh | IMP-1 inh-1 | FID counter | UBC9 SUMO inh | VIM-2 inhibitor | IMP-1 inh-2 | VIM-2 FRET inh | TEM-1 counter | VIM-2 inh conf
c1ccc2nc(-c3ccc(-n4ccnc4)cc3)ccc2c1 | i | i | i | i | 38 | i | i | i | 47
CN1CCc2c(sc(NC(=O)c3cc(Cl)sc3Cl)c2C(N)=O)C1 | i | i | i | i | 14 | i | i | i | 21
O=c1oc2c3c4c(cc2c2c1CCC2)OCCN4CCC3 | i | i | i | i | 14 | i | i | i | 37
Cc1n[nH]c(=S)n1-c1cccc(Cl)c1 | i | i | i | i | 14 | i | 36 | i | 23
CC(=O)Nc1ccc(NC(=O)CSc2nnc(-c3ccco3)o2)cc1 | i | i | i | i | i | nt | nt | nt | nt
CCC(C)c1ccc(N(C(=O)c2ccco2)C(C(=O)NC2CCCC2)c2cccnc2)cc1 (stereo not given) | i | i | i | i | i | nt | nt | nt | nt
Oc1ccc(-c2nccc(-c3ccc(F)cc3)n2)cc1 | i | i | i | i | 16 | i | i | i | 31
c1cncc(-c2nc(NCCCn3ccnc3)c3ccccc3n2)c1 | i | i | i | i | 32 | i | i | i | 49
CCOc1ccc(N2C(=O)CC(Sc3nc(C)cc(C)c3C#N)C2=O)cc1 (stereo not given) | i | i | i | i | i | nt | nt | nt | nt
Cn1cccc1C(NC(=O)c1ccccc1)C(Cl)(Cl)Cl (stereo not given) | i | i | i | i | i | nt | nt | nt | nt
Cc1cc(C(=O)CSc2nnc(-c3ccccc3)o2)c(C)n1CC1COc2ccccc2O1 (stereo not given) | i | i | i | i | i | nt | nt | nt | nt
CC(C)NC(=O)C1(S(=O)(=O)c2ccccc2)CC=CC1 | i | i | i | i | i | nt | nt | nt | nt
CCOC(=O)C1CCN(C(=O)c2cc(COc3ccc(OC)c4ccccc34)on2)CC1 | i | i | i | i | i | nt | nt | nt | nt
CN1CCN(C(=O)CSc2nc(-c3cccs3)cc(-c3cccs3)c2C#N)CC1 | i | i | i | i | 44.9 | i | i | i | 69.8
COCCNC(=O)c1cc2c(=O)n3cccc(C)c3nc2n1C | nt | nt | nt | i | nt | nt | nt | nt | nt
CCOCCc1nnc(NC(=O)CCS(=O)(=O)c2ccccc2)s1 | i | i | i | i | 12 | i | i | i | 14
CN(C)S(=O)(=O)c1cccc(NC(=S)NN=C(Cc2ccccc2)Cc2ccccc2)c1 | i | i | i | i | 15.4 | i | i | i | i
c1ccc(-c2nc(N3CCOCC3)c3ccccc3n2)nc1 | i | i | i | i | i | nt | nt | nt | nt
CCC1CCCCN1C(=O)c1cc2c(=O)n3cccc(C)c3nc2s1 (stereo not given) | i | i | i | i | 15 | i | i | i | 21
COc1cc(OC)c(Nc2cc(C)nc3nc(C)nn23)cc1Cl | i | i | i | i | 35 | i | i | i | 44

From PubChem BioAssay
